Source: PubChem BioAssay (several laboratories)
Sampled rows, rich in hits. Any-hit rate of the full collection: about 2.1%.
proKLK7 act – proKLK7 (human) activation, primary screen. purified proKLK7, EDANS-DABCYL substrate fluorescence; 100% is mature enzyme control, 0% vehicle. activation, % at 7 µM. hit rate 0.9% among 370,000;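 active = activation above the mean of all tested compounds plus 3 SD, computed per campaign excluding outliers beyond control limits, cut at about 13% in these data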
Runt-CBFb FRET – Runt domain-CBFb interaction inhibition | AID 1496 | inhibition, % at 20 µM | Cerulean-Runt/Venus-CBFb FRET ratio 530/480, 1 h | Q01196+Q13951 | hit rate 0.46% among 220,000;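 active = inhibition over about 50% at 20 µM in the single-dose screen, limit read from the data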
Target sequence (Q01196 whole entry, looked up, the tested form may be a part): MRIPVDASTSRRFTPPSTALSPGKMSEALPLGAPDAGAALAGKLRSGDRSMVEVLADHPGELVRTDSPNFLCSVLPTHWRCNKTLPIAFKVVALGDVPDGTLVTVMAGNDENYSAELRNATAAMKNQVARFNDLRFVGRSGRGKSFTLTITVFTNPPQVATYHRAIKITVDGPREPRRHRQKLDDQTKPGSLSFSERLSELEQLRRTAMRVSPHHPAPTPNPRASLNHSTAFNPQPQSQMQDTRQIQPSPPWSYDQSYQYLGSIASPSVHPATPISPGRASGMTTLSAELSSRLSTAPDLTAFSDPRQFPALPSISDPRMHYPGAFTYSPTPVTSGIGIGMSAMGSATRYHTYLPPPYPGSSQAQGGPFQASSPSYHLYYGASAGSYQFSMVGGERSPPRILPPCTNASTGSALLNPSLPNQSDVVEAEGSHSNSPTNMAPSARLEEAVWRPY
Target sequence (Q13951 whole entry, looked up, the tested form may be a part): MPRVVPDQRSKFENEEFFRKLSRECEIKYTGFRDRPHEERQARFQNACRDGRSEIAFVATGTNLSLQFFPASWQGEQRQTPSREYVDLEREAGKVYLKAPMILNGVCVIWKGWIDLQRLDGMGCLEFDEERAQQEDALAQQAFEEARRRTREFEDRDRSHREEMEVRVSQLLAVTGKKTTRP
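Measured by: fluorescence energy transfer, 422 nm excitation, 530/480 nm emission; test system: Cerulean-tagged RUNX1 Runt domain (FRET donor) fusion protein; buffer or medium: Tris pH 7.5 buffer with BSA; compound: one dose, 20 µM compound, 1% DMSO; times: two 1 h room-temperature incubations shielded from light; benchmarks: unlabeled CBFb 5 µM, positive control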
Runt-SMMHC FRET – inhibitors of human RUNX1 Runt domain binding to CBFb-SMMHC. Q01196+Q13951. Cerulean-Runt/Venus-CBFb-SMMHC FRET ratio 530/480, 1 h. inhibition, % at 20 µM. hit rate 0.74% among 220,000. AID 1434;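 active = mean inhibition across duplicate retests at 20 µM reaching about 50%, limit read from the data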;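 also: inhibitors lower the FRET ratio by blocking Runt binding to CBFb-SMMHC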
MEX-5 binding – C. elegans MEX-5 TCR-2 RNA binding activity; Q9XUB2; MEX-5/FITC-TCR2 RNA binding, fluorescence polarization; hits give low values; activity score (negative = inhibition of binding), % at 10 µM; hit rate 0.38% among 300,000;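 active = inhibition past about -25% in most replicates, and total fluorescence under double the plate's negative control median, limit read from the data; inconclusive = replicates evenly split on the limit, or fluorescence at least double controls; inactive = too little inhibition in most replicates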
RanGTP-Imp inh – disruptors of Ran-importin-beta complex formation – biochemical, FRET, CFP-Ran, YFP-importin-beta, homogeneous, primary screen. cell-free CFP-Ran/YFP-importin-beta FRET ratio. inhibition, % (test concentration not listed). hit rate 1.1% among 300,000. AID 2216;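 active = more than half of the replicate wells show a fall in the fluorescence ratio signal beyond about 16%, limit read from the data, passing the limit was not always enough; inconclusive = exactly half of the replicate wells pass the set limit; inactive = fewer than half of replicates pass the limit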
KLK7 act conf – proKLK7 activation, confirmation; shares compounds with proKLK7 act; activation, % at 7 µM; purified proKLK7, EDANS-DABCYL substrate fluorescence; scaled: vehicle 0, mature enzyme 100; hit rate 68% among 3,200;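 active = activation, as change over the incubation, above the mean of all tested compounds plus 3 SD, cut at about 13% in these data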
EDANS-DABCYL int – counter-screen for kallikrein-7 activators: EDANS-DABCYL optical interference | activation, % at 7 µM | shares compounds with proKLK7 act | AID 686952 | EDANS-DABCYL substrate fluorescence interference, no enzyme, 4 h; solvent 0%, active enzyme control 100% | hit rate 80% among 3,200;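 active = activation above the all-compound mean plus 3 SD, ignoring values outside control-based bounds, cut at about 4.8% in these data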;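 also: value is the 4 h activation minus the activation read at time zero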
A number is an active result; - = inactive; ? = inconclusive; . = not tested or not shown.

SMILES	proKLK7 act	Runt-CBFb FRET	Runt-SMMHC FRET	MEX-5 binding	RanGTP-Imp inh	KLK7 act conf	EDANS-DABCYL int
O=C1NC(Cc2ccc(O)cc2)c2nc3ccccc3c(=O)n2-c2ncccc21 (centres undefined)	-	.	.	.	.	.	.
COc1ccc(-c2cc(C(F)(F)F)n3nc(C(=O)NCCCn4ccnc4)cc3n2)cc1	57	-	-	-	-	-	-
COc1ccc2cc(C(=O)NCc3ccco3)c(=Nc3ccc(C(=O)O)cc3)oc2c1	-	-	-	.	-	.	.
Cc1ccc(S(=O)(=O)c2cc3ccccc3oc2=O)cc1	-	-	-	-	?	.	.
CCOc1cccc2cc(-c3nnc(NCc4ccco4)s3)c(=O)oc12	-	-	-	-	-	.	.
CN(C)CCCNC(=O)c1cccc(-c2cnc3cccnn23)c1	54	.	.	.	.	60	62
Cc1ccccc1N1CCN(S(=O)(=O)c2ccc3c(c2)oc(=O)n3C)CC1	-	.	.	.	.	.	.
CCOC(=O)c1cc2c(=O)n3ccccc3nc2n(CCCOC)c1=NC(C)=O	62	56	-	.	.	-	7.2
Cc1cc(=O)oc2cc(O)cc(OCc3ccccc3)c12	35	.	.	.	.	66	78
Cc1cc(C)cc(Cn2c3ccc(NC(=S)NC4CCCCC4)cc3c(=O)n2C)c1	-	.	.	.	.	.	.
COC(=O)C1=CN(c2cccc(Cl)c2)C=C(C(=O)OC)C1c1cccc(OC)c1	-	.	.	-	-	.	.
COc1cc(OC)c(-c2nnc(-c3ccc(OC)c(OC)c3OC)o2)cc1OC	13	-	-	.	-	-	-
CCN1CCN(c2ccc(NC(=O)c3cc(S(=O)(=O)N4CCCC4)ccc3Cl)cc2)CC1	-	.	.	.	.	.	.
Cc1ccc(S(=O)(=O)N(C)CC(=O)N(C)Cc2cccs2)cc1	-	.	.	.	.	.	.
Cc1ccccc1-c1ccc2c(c1)[C@@H]1C[C@H](N(C)CC3CCCCC3)[C@H]([C@H](C)O)CN1CC2	13	.	.	.	.	-	7.1
O=C(O)C(Cc1ccccc1)N1C(=O)C=CC1=O (centres undefined)	-	.	.	.	.	.	.
COc1ccc(OC)c(S(=O)(=O)N2CCCCC2C(=O)N2CCN(CCO)CC2)c1 (centres undefined)	-	.	.	.	.	.	.
CC1(C)C2CCC1(C)C(OC(=O)C[n+]1ccccc1N)C2 (centres undefined)	52	-	-	-	-	99	100
O=c1[nH]cnc2cc(-c3ccccc3)sc12	-	-	-	-	-	.	.
COc1ccc(C)cc1C(=O)CCC(=O)N1CCN(c2ccccc2F)CC1	-	.	.	.	.	.	.
O=S(=O)(Nc1ccc(-c2cn3cccnc3n2)cc1)c1ccccc1	65	-	-	-	-	22	22
CCOC(=O)C1CCN(C(=O)c2cccc(C(=O)N3CCC(C(=O)OCC)CC3)c2)CC1	-	-	-	-	-	.	.
CC[C@@H](C)[C@H](NC(=O)CNC(=O)Cc1c(C)c2c(cc(C)c3c(C)coc32)oc1=O)C(=O)O	24	.	.	-	-	-	-
CCOC(=O)C1=C(COC(=O)C2CC(=O)N(c3ccc(CC)cc3)C2)NC(=O)NC1C (centres undefined)	-	.	.	.	.	.	.
CCOC(=O)c1oc2c(CN3CCN(C)CC3)c(O)ccc2c(=O)c1-c1ccccc1OC	-	-	-	-	-	.	.
SMILES	proKLK7 act	Runt-CBFb FRET	Runt-SMMHC FRET	MEX-5 binding	RanGTP-Imp inh	KLK7 act conf	EDANS-DABCYL int
CCc1cc2c(nc1CC)CCCN2CCOC	29	.	.	.	.	-	-
NS(=O)(=O)c1ccc(N=Nc2ccc(O)c3ncccc23)cc1	-	.	.	-	-	.	.
COc1cccc2c(=O)c3c(cnn3C)n(C)c12	49	-	62	.	126	68	67
COC(=O)c1ccc2c(CCO)c[nH]c2c1	15.6	.	.	-	-	-	11.8
COc1ccc(-c2coc3cc(OC(C)=O)ccc3c2=S)cc1	51	.	.	.	.	93	77
COc1cccc(C2NC(=O)CCC2[N+](=O)[O-])c1 (centres undefined)	-	.	.	-	-	.	.
CN1/C(=N\O)c2cccc3cccc1c23	21	-	-	-	-	40	51
O=C(c1cnn2c(C(F)(F)F)cc(-c3cccs3)nc12)N1CCCC1	16	-	-	-	-	13	14
Nc1c(C(=O)NCCc2ccccc2)sc2nc(N3CCOCC3)c3c(c12)CCCC3	151.9	-	-	-	-	-	-
Cc1ccc(C2C3=C(CC(C)(C)CC3=O)N(CCN3CCOCC3)C3=C2C(=O)CC(C)(C)C3)cc1	17	-	79	-	125	-	10
O=C(COC(=O)CCc1ccccc1)NNC(=O)c1ccccc1	-	.	.	.	.	.	.
Cc1cccc(NC(=S)N2CCN(S(=O)(=O)c3ccc(F)cc3)CC2)c1	-	.	.	-	-	.	.
Cc1ccc(S(=O)(=O)N2C[C@]3(O)C[C@@H]4C(=O)N(c5ccccc5)C(=O)[C@@H]4C[C@]3(OC(=O)NCC3CCCCC3)C2)cc1	-	.	.	.	.	.	.
Fc1cc(Br)ccc1Nc1nc2ccccc2n2nnnc12	-	-	-	-	?	.	.
Cc1cc(C)c(Cn2c(=O)[nH][nH]c2=O)cc1Cn1c(=O)[nH][nH]c1=O	-	.	.	.	.	.	.
CC1CN(C(=O)c2cc3c(=O)n4ccccc4nc3n2C)CC(C)O1 (centres undefined)	79	.	.	-	-	75	71
N#Cc1cnn2c3c(cnc12)C(=O)N1CCc2ccccc2C1C3 (centres undefined)	77	92	86	-	?	-	-
CCCCN(C)Cc1c(O)ccc2c(-c3ccccc3)cc(=O)oc12	17	-	-	.	-	17	23
Clc1ccc(/C=C/c2nc3ccccc3[nH]2)cc1	-	-	-	-	-	.	.
O=C(COC(=O)Cc1n[nH]c(=O)c2ccccc12)NNC(=O)c1ccc(Cl)cc1	-	.	.	.	.	.	.
COc1ccc(-c2coc3c(CN4CCCCC4C)c(O)ccc3c2=O)cc1 (centres undefined)	46	.	.	-	-	69	58
O=C(ONC(=O)C1C2C=CC(C2)C1C(=O)NOC(=O)c1ccccc1)c1ccccc1 (centres undefined)	45	.	.	.	.	-	-
COP(=O)(OC)c1nc(-c2cccc3ccccc23)oc1N1CCOCC1	77	-	-	-	-	63	64
Cc1ccc[n+](-c2nc([O-])sc2C=O)c1	-	-	-	.	.	.	.
CC1(C(=O)Nc2cccc3ncccc23)CCN1C(=O)Cc1ccc(-c2ccccc2)cc1 (centres undefined)	-	.	.	.	.	.	.
CC(=O)N(C(C)=O)c1ncc2c([nH]c3ccccc32)c1C#N	19	-	-	-	-	25	25
O=S(=O)(Nc1cccc(-c2cn3cccnc3n2)c1)c1ccc(-c2ccccc2)cc1	-	-	-	-	-	.	.
Nc1ccc2nc(-c3ccccc3)sc2c1	63	-	-	-	-	63	68
